These results are taken from ChEMBL document CHEMBL2040740, “Synthesis and antitumor activity of formononetin nitrogen mustard derivatives” (Eur J Med Chem, 2012).

For one test, the system named is SH-SY5Y. Description: Cytotoxicity against human SH-SY5Y cells after 72 hrs by MTT assay. It is filed as functional, cell-based. In outline:
(§1)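 Cells grown at 37 °C in 5% CO₂/95% air, in RPMI-1640 or DMEM with 10% neonatal bovine serum or 10% FBS. Exposed to a concentration series for 72 h, then MTT added for a further 4 h at 37 °C. Formazan dissolved in DMSO and absorbance read at 570 and 630 nm. Triplicate wells in three independent experiments; IC50 calculated by dose-effect analysis.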
(Tetrazolium dyes change colour on reduction, which living cells bring about.)

Test [1] deals with HCT-116. Description: Cytotoxicity against human HCT116 cells after 72 hrs by MTT assay. The following applies: HCT-116, 72 h. The format is functional, cell-based. The essentials: as §1
The next test has as its system DU-145. Briefly: Cytotoxicity against human DU145 cells after 72 hrs by MTT assay. The following applies: DU-145, 72 h. The format is functional, cell-based. In outline:
as §1

The subject of test [2] is HeLa. Briefly: Cytotoxicity against human HeLa cells after 72 hrs by MTT assay. The format is functional, cell-based. The essentials:
as §1

The next test relates to SGC-7901. Description: Cytotoxicity against human SGC7901 cells after 72 hrs by MTT assay. The settings on record: SGC-7901, 72 h. It is filed as functional, cell-based. The essentials: as §1
The subject of test [3] is HCT-116. Description: Cell cycle arrest in human HCT116 cells assessed as accumulation in G2/M phase after 48 hrs by flow cytometry. The format is functional, cell-based. In outline: (§2)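 Cells exposed to test agent for 48 h, then harvested, washed twice in PBS and fixed in 75% ice-cold ethanol at least overnight. DNA content of 10,000 events analysed by flow cytometry, giving percentage of cells in each cycle phase versus vehicle control.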
A general note: A flow cytometer gives signals particle by particle.

The test system of test [4] is HCT-116. Description: Cell cycle arrest in human HCT116 cells assessed as decrease in S phase cells at 2 to 8 uM after 48 hrs by flow cytometry. It is filed as functional, cell-based. In outline:
as §2

Test [5] has as its system HCT-116. Briefly: Cell cycle arrest in human HCT116 cells assessed as accumulation in G2/M phase at 8 uM after 48 hrs by flow cytometry relative to control. The format is functional. The essentials: as §2
In test [6] the test system is HCT-116. Briefly: Induction of apoptosis in human HCT116 cells assessed as early to mid apoptotic cells at 2 uM after 48 hrs by annexinV-FITC/PI staining-based flow cytometry (reference value: 1.62%). The format is functional. The essentials: (§3)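 After 48 h treatment, cells washed twice in cold PBS and resuspended in binding buffer at 1 × 10⁵ cells/mL. Stained with Annexin V-FITC and propidium iodide in the dark for 15 min at room temperature, then analysed by flow cytometry. Lower-right quadrant scored as early-mid apoptotic, upper-right as late apoptotic/necrotic. Experiments performed three times.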

For test [7], the system named is HCT-116. Briefly: Induction of apoptosis in human HCT116 cells assessed as late apoptotic to necrotic cells at 2 uM after 48 hrs by annexinV-FITC/PI staining-based flow cytometry (reference value: 0.43%). The format is functional. In outline:
as §3

Test [8] relates to HCT-116. Briefly: Induction of apoptosis in human HCT116 cells assessed as early to mid apoptotic cells at 8 uM after 48 hrs by annexinV-FITC/PI staining-based flow cytometry (reference value: 1.62%). The format is functional. In outline: as §3
For test [9], the system named is HCT-116. Briefly: Induction of apoptosis in human HCT116 cells assessed as late apoptotic to necrotic cells at 8 uM after 48 hrs by annexinV-FITC/PI staining-based flow cytometry (reference value: 0.43%). It is filed as functional. The essentials: as §3
Test [10] has as its system HeLa. Briefly: Cell cycle arrest in human HeLa cells assessed as accumulation in G2/M phase after 48 hrs by flow cytometry. The format is functional, cell-based. The essentials: as §2
Test [11] relates to HeLa. Description: Cell cycle arrest in human HeLa cells assessed as decrease in S phase cells at 3.75 to 15 uM after 48 hrs by flow cytometry. It is filed as functional, cell-based. In outline:
as §2

Test [12] concerns HeLa. Briefly: Cell cycle arrest in human HeLa cells assessed as accumulation in G2/M phase at 15 uM after 48 hrs by flow cytometry relative to control. It is filed as functional. In outline: as §2
In test [13] the test system is HeLa. Description: Induction of apoptosis in human HeLa cells assessed as early to mid apoptotic cells at 5 uM after 48 hrs by annexinV-FITC/PI staining-based flow cytometry (reference value: 2.93%). It is filed as functional. In outline:
as §3

In test [14] the test system is HeLa. Briefly: Induction of apoptosis in human HeLa cells assessed as late apoptotic to necrotic at 5 uM after 48 hrs by annexinV-FITC/PI staining-based flow cytometry (reference value: 1.98%). The format is functional. The essentials:
as §3

The subject of test [15] is HeLa. Briefly: Induction of apoptosis in human HeLa cells assessed as early to mid apoptotic cells at 10 uM after 48 hrs by annexinV-FITC/PI staining-based flow cytometry (reference value: 2.93%). It is filed as functional. The essentials:
as §3

Active and inactive are the calls of the source. The rule behind the calls is not given here.

What is called IC50 is the concentration that inhibits the measured activity by half. A high value points to weaker potency. On to `COc1ccc(-c2coc3cc(OCCc4ccccc4)ccc3c2=O)cc1N(CCCl)CCCl`, for which the IC50 in the test on SH-SY5Y was 3.84 µM; in the test with HCT-116 [1], 8.05 µM; in the test with DU-145, 7.57 µM; in the test on HeLa [2] it was 17.8 µM; in the test on SGC-7901 it was 11 µM.
For `C=CCOc1ccc2c(=O)c(-c3ccc(OC)c(N(CCCl)CCCl)c3)coc2c1`, the IC50 in the test on SH-SY5Y was found to be 4.51 µM; in the test on HCT-116 [1], 7.54 µM; in the test on DU-145 it was 15.4 µM; in the test on HeLa [2], 9.22 µM; in the test on SGC-7901, 10.2 µM.
On to `COc1ccc(-c2coc3cc(OC(C)C)ccc3c2=O)cc1N(CCCl)CCCl`, for which the IC50 in the test on SH-SY5Y was determined as 2.17 µM; with HCT-116 [1], 3.8 µM; in the test on DU-145, 19.5 µM; with HeLa [2], 12.5 µM; with SGC-7901, 9.21 µM. Further, the Activity result in the test with HCT-116 [3] was “Dose-dependent effect”; in the test with HCT-116 [5], 24.84%; in the test on HCT-116 [6], 9.95%; with HCT-116 [7], 0.38%; in the test on HCT-116 [8], 38.1%; in the test with HCT-116 [9], 43.72%. The result in the test with HCT-116 [4] was Active.
Consider `COc1ccc(-c2coc3cc(OCc4ccccc4)ccc3c2=O)cc1N(CCCl)CCCl`, for which the IC50 is 11.4 µM with SH-SY5Y; 4.97 µM in the test on HCT-116 [1]; 26.5 µM in the test on DU-145; 16.4 µM with HeLa [2]; 18.8 µM with SGC-7901.
For the molecule `COc1ccc(-c2coc3cc(OCc4ccc(C)cc4)ccc3c2=O)cc1N(CCCl)CCCl`, the IC50 in the test with SH-SY5Y was 49.9 µM; in the test on HCT-116 [1], 9.41 µM; in the test on DU-145 it was 18.8 µM; in the test with HeLa [2], 12.6 µM; with SGC-7901, 7.73 µM.
The corresponding values for `C=C(C)COc1ccc2c(=O)c(-c3ccc(OC)c(N(CCCl)CCCl)c3)coc2c1` are 10.8 µM, 14.6 µM, 15.6 µM, 18.3 µM and 15.4 µM.
As for `CCOc1ccc2c(=O)c(-c3ccc(OC)c(N(CCCl)CCCl)c3)coc2c1`, the IC50 worked out at 11.9 µM in the test with SH-SY5Y; 8.47 µM with HCT-116 [1]; 23.9 µM in the test with DU-145; 10.7 µM with HeLa [2]; 13 µM with SGC-7901.
The corresponding values for `CCCOc1ccc2c(=O)c(-c3ccc(OC)c(N(CCCl)CCCl)c3)coc2c1` are 7.89 µM, 15.2 µM, 28.8 µM, 12.8 µM and greater than 100 µM.
For the molecule `COc1ccc(-c2coc3cc(O)ccc3c2=O)cc1` [FORMONONETIN], the IC50 is greater than 100 µM in the test on SH-SY5Y; 61 µM with HCT-116 [1]; greater than 100 µM with DU-145; 8.51 µM in the test on HeLa [2]; 2.17 µM in the test with SGC-7901.
For the molecule `CCCCOc1ccc2c(=O)c(-c3ccc(OC)c(N(CCCl)CCCl)c3)coc2c1`, the IC50 was 16.3 µM with SH-SY5Y; 17.1 µM in the test with HCT-116 [1]; 8.28 µM in the test with DU-145; 11.8 µM in the test on HeLa [2]; 11.8 µM with SGC-7901.
Turning to `COc1ccc(-c2coc3cc(OC4CCCC4)ccc3c2=O)cc1N(CCCl)CCCl`, the IC50 with SH-SY5Y was found to be 5.13 µM; in the test with HCT-116 [1] it was 8.75 µM; in the test on DU-145, 11.1 µM; in the test on HeLa [2] it was 19.3 µM; with SGC-7901 it was 15.2 µM.
Regarding `COc1ccc(-c2coc3cc(OC4CCCCC4)ccc3c2=O)cc1N(CCCl)CCCl`, the IC50 with SH-SY5Y was determined as 4.44 µM; in the test on HCT-116 [1], 6.54 µM; with DU-145, 11.2 µM; in the test on HeLa [2] it was 8.29 µM; in the test on SGC-7901 it was 15.8 µM. In addition, the Activity result in the test on HeLa [10] is “Dose-dependent effect”; in the test with HeLa [12], 21.33%; with HeLa [13], 3.06%; in the test on HeLa [14], 3.27%; in the test on HeLa [15], 8.83%. Moreover, the result with HeLa [11] was Active.
In the case of `N[C@@H](Cc1ccc(N(CCCl)CCCl)cc1)C(=O)O` [MELPHALAN], the IC50 with SH-SY5Y stood at 5.5 µM; in the test on HCT-116 [1], 20.9 µM; with DU-145, 96.3 µM; in the test on HeLa [2], 24 µM; in the test on SGC-7901, 51 µM.
Turning to `CCC(C)Oc1ccc2c(=O)c(-c3ccc(OC)c(N(CCCl)CCCl)c3)coc2c1` (stereo not drawn), the 50% inhibitory concentration (IC50) in the test on SH-SY5Y is 3.58 µM; with HCT-116 [1] it was 20.2 µM; in the test with DU-145 it was 28.8 µM; with HeLa [2], 18.9 µM; in the test with SGC-7901 it was 47.5 µM.
Consider `COc1ccc(-c2coc3cc(OCC=C(C)C)ccc3c2=O)cc1N(CCCl)CCCl`, for which the IC50 with SH-SY5Y is 5.25 µM; with HCT-116 [1] it was 13.8 µM; in the test with DU-145 it was 12.2 µM; in the test on HeLa [2] it was 18 µM; with SGC-7901, 19.8 µM.
As for `COc1ccc(-c2coc3cc(OCCC(C)C)ccc3c2=O)cc1N(CCCl)CCCl`, the half-maximal inhibitory concentration (IC50) with SH-SY5Y worked out at 10.4 µM; with HCT-116 [1], 7.67 µM; in the test on DU-145, 6.6 µM; in the test on HeLa [2], 9.81 µM; in the test with SGC-7901, 9.47 µM.
In the case of `COc1ccc(-c2coc3cc(OC4CCCCCC4)ccc3c2=O)cc1N(CCCl)CCCl`, the IC50 in the test on SH-SY5Y came to 2.08 µM; with HCT-116 [1], 5.72 µM; in the test with DU-145, 10.1 µM; with HeLa [2], 8.85 µM; in the test on SGC-7901, 14.3 µM.
On to `COc1ccc(-c2coc3cc(O)ccc3c2=O)cc1N(CCCl)CCCl`, for which the IC50 in the test on SH-SY5Y worked out at 2.7 µM; with HCT-116 [1], 4.1 µM; in the test with DU-145, 22.6 µM; with HeLa [2] it was 56.3 µM; in the test with SGC-7901 it was 8.2 µM.
